# ChEMBL document CHEMBL1144836, “Constituents of the sea cucumber Cucumaria okhotensis. Structures of okhotosides B1-B3 and cytotoxic activities of some glycosides from this species” (J Nat Prod, 2008)
# Experiments:
# [1] = system: HeLa; assay: Cytotoxicity against human HeLa cells; type: functional, cell-based
# In short: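 HeLa cells seeded at 6000 cells/well and cultured 12 h in RPMI with 10% FBS. Medium then replaced with 5% FBS-RPMI containing test concentrations, 22 h incubation. MTS added and reduction read 2 h later by absorbance at 492 nm, with 690 nm as background.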
# [2] = Decrease in EGF induced AP1 dependent transcription in mouse […] cells at 1.1 ug/ml by luciferase assay; type: functional; design: scale not given: the % may be the effect or the level left
# In short: (§1)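 JB6-LucAP-1 reporter cells activated with EGF (10 ng/mL), TPA (20 ng/mL) or UVB (4 kJ/m2), plated at 6 × 10^3/well in 5% FBS/MEM and kept 24 h. Compound added in 0.1% FBS-MEM for 24 h. Cells lysed 1 h at room temperature, then luciferase luminescence read. Two independent experiments, five samples per concentration.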
# [3] = Decrease in EGF induced NFKappaB dependent transcription in mouse JB6 Cl41 cells at 0.7 ug/ml by luciferase assay; type: functional; design: scale not given: the % may be the effect or the level left
# In short: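 JB6-LucNF-κB reporter cells activated with EGF (10 ng/mL), plated at 6 × 10^3/well in 5% FBS/MEM and kept 24 h. Compound added in 0.1% FBS-MEM for 24 h. Cells lysed 1 h at room temperature, then luciferase luminescence read. Two independent experiments, five samples per concentration.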
# [4] = Inhibition EGF induced mouse JB6 P+Cl41 cells colony formation in soft agar; type: functional
# In short: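 JB6 P+ Cl41 cells (8 × 10^3/mL) activated with EGF (10 ng/mL), in 0.33% BME agar with 10% FBS over a 0.5% BME agar layer, compound in both layers. Kept 1 week at 37 °C, 5% CO2. Colonies scored by microscopy and INCC50 derived. Two independent experiments in triplicate.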
# [5] = Cytotoxicity against mouse JB6Cl41 cells; type: functional, cell-based; conditions: JB6 Cl41
# [6] = Increase in p53 dependent transcription in mouse JB6 Cl41 cells at 1.8 ug/ml by luciferase assay; type: functional
# In short: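 JB6-Lucp53 reporter cells, not activated, plated at 6 × 10^3/well in 5% FBS/MEM and kept 24 h. Compound added in 0.1% FBS-MEM for 24 h. Cells lysed 1 h at room temperature, then luciferase luminescence read. Two independent experiments, five samples per concentration.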
# [7] = system: THP-1; assay: Cytotoxicity against human THP1 cells; type: functional, cell-based
# [8] = Decrease in TPA induced AP1 dependent transcription in mouse JB6 Cl41 cells at 1.1 ug/ml by luciferase assay; type: functional; design: scale not given: the % may be the effect or the level left; in short: as §1
# [9] = Decrease in UVB induced AP1 dependent transcription in mouse JB6 Cl41 cells at 0.7 ug/ml by luciferase assay; type: functional; design: scale not given: the % may be the effect or the level left; in short: as §1
compound,measurement,setting,value
C=C(C)CCC[C@]1(C)OC(=O)C23CC[C@H]4C(=CC[C@H]5C(C)(C)C(O[C@@H]6OC[C@@H](OS(=O)(=O)[O-])[C@H](O)[C@H]6O[C@@H]6O[C@H](CO)[C@@H](O[C@@H]7O[C@H](CO)[C@@H](O)[C@H](O[C@@H]8O[C@H](CO)[C@@H](O)[C@H](OC)[C@H]8O)[C@H]7O)[C@H](O)[C@H]6O[C@@H]6OC[C@@H](O)[C@H](O)[C@H]6O)CC[C@]45C)[C@]2(C)C[C@H](OC(C)=O)C31.[Na+] (stereo partly specified) [OKHOTOSIDE B1],IC50,[1],34 µg/mL
CO[C@@H]1[C@@H](O)[C@H](O[C@@H]2[C@@H](O)[C@H](O[C@H]3[C@H](O)[C@@H](O[C@@H]4OC[C@@H](O)[C@H](O)[C@H]4O)[C@H](O[C@H]4[C@H](OC5CC[C@]6(C)[C@H]7CCC89C(=O)O[C@@](C)(CCCC(C)C)C8[C@@H](OC(C)=O)C[C@@]9(C)C7=CC[C@H]6C5(C)C)OC[C@@H](OS(=O)(=O)[O-])[C@@H]4O)O[C@@H]3C)OC[C@H]2O)O[C@H](CO)[C@H]1O.[Na+] (stereo partly specified) [FRONDOSIDE A],Activity,[2],51%
same,IC50,[1],2.1 µg/mL
same,Activity,[3],37%
same,INCC50,[4],0.8 µg/mL
same,IC50,[5],5.9 µg/mL
same,Activity,[6],39%
same,IC50,[7],4.5 µg/mL
same,Activity,[8],20%
same,Activity,[9],41%
C=C(C)CCC[C@]1(C)OC(=O)C23CC[C@H]4C(=CC[C@H]5C(C)(C)C(O[C@@H]6OC[C@@H](OS(=O)(=O)[O-])[C@H](O)[C@H]6O[C@@H]6O[C@H](CO)[C@@H](O[C@@H]7O[C@H](COS(=O)(=O)[O-])[C@@H](O)[C@H](O[C@@H]8O[C@H](CO)[C@@H](O)[C@H](OC)[C@H]8O)[C@H]7O)[C@H](O)[C@H]6O[C@@H]6OC[C@@H](O)[C@H](O)[C@H]6O)CC[C@]45C)[C@]2(C)C[C@H](OC(C)=O)C31.[Na+].[Na+] (stereo partly specified) [OKHOTOSIDE B2],IC50,[1],13 µg/mL
